Assay results published in ChEMBL document CHEMBL1137800, “Evaluation of marine sponge metabolites for cytotoxicity and signal transduction activity” (J Nat Prod, 1993).
In brackets after ≈: the same amount, converted by molar mass. Activity calls are given as the source filed them. The rule behind the calls is not given here.

Experiments:
[1] = Cytotoxicity against mouse EL-4.IL-2 cells after 3 to 4 days by Trypan blue exclusion test; type: functional, cell-based
[2] = tested on: A549; assay: Cytotoxicity against human A549 cells after 48 hrs by MTT assay; type: functional, cell-based; settings: A549, 48 h
Summary of the method: (§1)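 A549 and HT-29 cells grown in RPMI 1640 with 10% horse serum and exposed at 37° in gentamicin-containing medium, with MeOH vehicle evaporated. Exposure ran 48 h […] before MTT was added for 90 min. Formazan dissolved in acidified iPrOH and A570 read. IC50 from logit-regression of absorbance versus drug-free wells; 5-fluorouracil and adriamycin included as controls.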

[3] = species: Mus musculus; assay: Inhibition of PKC-mediated mouse EL-4.IL-2 cells adherence by MTT assay
Summary of the method: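 Mouse EL-4.IL-2 cells (2.5×10^5/well, within 15 passages of frozen stock) incubated 1 h at 37° with compounds in triplicate, with PMA (16 nM final) or without PMA; final EtOH ≤1.25%. Four shaker wash cycles. Adherent cells read by MTT, 4 h at 37°, formazan dissolved in iPrOH, A570. A parallel unwashed plate without PMA monitored cytotoxicity. Adherence inhibitor: blocks PMA-induced adherence, induces none alone, not cytotoxic.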

[4] = tested on: HT-29; assay: Cytotoxicity against human HT-29 cells after 48 hrs by MTT assay; type: functional, cell-based; settings: HT-29, 48 h; summary of the method: as §1
[5] = tested on: P388; assay: Cytotoxicity against mouse P388 cells after 48 hrs by MTT assay; type: functional, cell-based; settings: P388, 48 h
Summary of the method: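 P-388 cells seeded at 1×10^5 cells/ml in RPMI 1640 with 10% horse serum and gentamicin (50 μg/ml). Exposed 48 h at 37° to compound at 10.0, 1.0, 0.10 or 0.010 μg/ml; MeOH vehicle evaporated under vacuum. MTT added for 90 min, formazan dissolved in acidified iPrOH, A570 read. IC50 from linear regression of logit-transformed absorbance relative to drug-free wells.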

[6] = species: Mus musculus; assay: Induction of PKC-mediated mouse EL-4.IL-2 cells adherence by MTT assay
Summary of the method: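 EL-4.IL-2 cells (2.5×10^5/well) in RPMI 1640 with 10% FCS and 2-mercaptoethanol, incubated 1 h at 37° with compound in triplicate, without PMA and also with 16 nM PMA (final), EtOH ≤1.25%. Non-adherent cells removed by four shaking washes. Adherent cells quantified by MTT (4 h) with iPrOH solubilisation at 570 nm. Parallel unwashed plate monitored cytotoxicity.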

[7] = tested on: Malme-3M; assay: Cytotoxicity against human MALME-3M cells; type: functional; settings: read-out: Log10LC50 (converted)
[8] = tested on: A549; assay: Antitumor activity against human A549 cells xenografted in mouse at 0.3 mg/kg relative to control; type: functional
[9] = tested on: SK-MEL-5; assay: Cytotoxicity against human SK-MEL-5 cells; type: functional; settings: read-out: Log10LC50 (converted)
[10] = tested on: M19-MEL; assay: Cytotoxicity against human M19-MEL cells; type: functional; settings: read-out: Log10LC50 (converted)
[11] = tested on: Mus musculus; assay: Toxicity in human A549 cells xenografted mouse at 0.3 mg/kg; type: organism-based; set-up: dose 0.3 mg/kg; settings: in vivo

Row | Activity [3] | Structure (SMILES) | IC50 [1] [µg/mL] | IC50 [2] [µg/mL] | IC50 [4] [µg/mL] | IC50 [5] [µg/mL] | Activity [6] | CC50 [7] [µM] | Activity [8] | CC50 [9] [µM] | CC50 [10] [µM] | Activity [11] | T/C [8] [%]
1 | Active | CN(C)CCc1c2ncsc2c2c3c(c4ccccc4nc13)C=CN2C [DERCITIN] | < 6 | 0.07 (≈ 0.194 µM) | 0.02 (≈ 0.0555 µM) | 0.2 (≈ 0.555 µM) |  |  |  |  |  |  | 
2 |  | [C-]#[N+]C(C)(C)C[C@@H]1C[C@H](C)[C@H]2CC[C@H](C)[C@@]3([N+]#[C-])CCC(=C)[C@@H]1[C@H]23 [DIISOCYANOAMPHILECTENE] |  | 13 (≈ 40.1 µM) | 1.2 (≈ 3.7 µM) | 0.7 (≈ 2.16 µM) |  |  |  |  |  |  | 
3 |  | CC[C@H](C)[C@H]1C(=O)NCCC(=O)N[C@H]([C@@H](C)CC)C(=O)N(C)[C@@H](C(C)C)C(=O)N(C)[C@@H](C)C(=O)NCCC(=O)N[C@H](CC(C)C)C(=O)N(C)[C@H]([C@@H](C)CC)C(=O)O[C@H](C)[C@H](NC(=O)[C@@H](CC(C)C)N(C)C(=O)[C@@H](NC(=O)COC)C(C)C)C(=O)NCCC(=O)N[C@H](CC(C)C)C(=O)N1C [THEONELLAMINE B] |  | 5.3 (≈ 3.77 µM) | 5.1 (≈ 3.63 µM) | > 20 |  |  |  |  |  |  | 
4 |  | O=C1C[C@H]2S[C@H]3C[C@]2(C=C1Br)C1=C(N3)C(=O)c2[nH]cc3c2C1=NCC3 [DISCORHABDINE A] | 4.8 (≈ 11.5 µM) | 0.04 (≈ 0.0961 µM) | 0.01 (≈ 0.024 µM) | 0.1 (≈ 0.24 µM) | Active |  |  |  |  |  | 
5 |  | CSc1c2c3c(n1C)C(=O)C(=O)C(Cl)=C3NCC2 [BATZELLINE A] | 22.9 (≈ 81 µM) | 0.7 (≈ 2.48 µM) | 2.8 (≈ 9.9 µM) | 5.3 (≈ 18.7 µM) | Active | 15.5 | inactive | 6.61 | 6.61 |  | 
6 |  | C1=C\CCCCN(CCc2nccc3c2[nH]c2ccccc23)CCCC/1 [MANZAMINE C] | 12 (≈ 34.5 µM) | 3.5 (≈ 10.1 µM) | 1.5 (≈ 4.32 µM) | 2.6 (≈ 7.48 µM) | Active |  |  |  |  |  | 
7 |  | COC1=Cc2ccnc3ccnc(c23)C1=O [DEMETHYLOXY-AAPTAMINE] | < 0.05 | 5.2 (≈ 24.5 µM) | 1.5 (≈ 7.07 µM) | 1.6 (≈ 7.54 µM) | Active |  |  |  |  |  | 
8 |  | CC1=CC(=O)[C@]2(C)CC[C@H]([C@H](C)CC(=O)CC(C)C)[C@H]2CC1 [REISWIGIN A] |  | 7.2 (≈ 23.6 µM) | 6 (≈ 19.7 µM) | 8.5 (≈ 27.9 µM) |  |  |  |  |  |  | 
9 |  | C1=C\CC[C@]23CN4CCCC/C=C\CC[C@@]5(O[C@H]5[C@@H](c5nccc6c5[nH]c5ccccc56)[C@@H]2CC4)[C@@H]3NCCCC/1 [MANZAMINE B] |  | 4.5 (≈ 8.17 µM) | 1.6 (≈ 2.9 µM) | 6.6 (≈ 12 µM) |  |  |  |  |  |  | 
10 |  | O[C@]12C=C(c3nccc4c3[nH]c3ccccc34)[C@@H]3CCN(CCCC/C=C\CC1)C[C@@]31C[C@@H]3/C=C\CCCCN3[C@H]12 [MANZAMINE A] |  | 1.3 (≈ 2.37 µM) | 0.8 (≈ 1.46 µM) | 2.4 (≈ 4.37 µM) |  |  |  |  |  |  | 
11 |  | Cn1cc2c3c1C(=O)C1=C(C3=NCC2)C2(C=C(Br)C(=O)C(Br)=C2)CCN1 [DISCORHABDIN] | 0.5 (≈ 1.05 µM) | 0.3 (≈ 0.629 µM) | 0.1 (≈ 0.21 µM) | 0.5 (≈ 1.05 µM) | Active |  |  |  |  |  | 
12 |  | CO[C@H]([C@H](C)/C=C/N(C)C=O)[C@@H](C)C(=O)CC[C@H](C)[C@H](C[C@@H]1OC(=O)C[C@@H](OC(N)=O)C[C@H](C)C[C@H](O)[C@H](C)[C@@H](OC)c2coc(n2)-c2coc(n2)-c2coc(n2)/C=C/C[C@H](OC)[C@H]1C)OC [KABIRAMIDE C] | 0.3 (≈ 0.318 µM) | 0.8 (≈ 0.849 µM) |  | 0.3 (≈ 0.318 µM) | Active |  |  |  |  |  | 
13 |  | CCCCCCCCCCCCCCCC[C@@]1(OC)C=C[C@@H](CC(=O)OC)OO1 [CHONDRILLIN] | 0.4 (≈ 0.969 µM) | 0.3 (≈ 0.727 µM) | 1.1 (≈ 2.67 µM) | 2.4 (≈ 5.82 µM) | Active |  | inactive |  |  |  | 
14 |  | CC1(C)CCC[C@]2(C)[C@H]3C=C4C=C(O)C(=O)C=C4O[C@@]3(C)CC[C@@H]12 [PUUPEHENONE] |  | 0.4 (≈ 1.22 µM) | 0.2 (≈ 0.609 µM) | 1.3 (≈ 3.96 µM) |  |  |  |  |  |  | 
15 |  | O=C1c2nccc(O)c2-c2nc3ccccc3c3ccnc1c23 [MERIDINE] | 8.8 (≈ 29.4 µM) | 4.5 (≈ 15 µM) | 0.2 (≈ 0.668 µM) | 2 (≈ 6.68 µM) | Active |  |  |  |  |  | 
16 | Active | C[C@H]1CC[C@H]2C(C)(C)CCC[C@]23Oc2ccc(O)cc2C[C@]13C [AUREOL] | 9.9 (≈ 31.5 µM) | 4.3 (≈ 13.7 µM) | 4.7 (≈ 14.9 µM) | > 20 |  |  |  |  |  |  | 
17 |  | C[C@H]1C[C@]2(O[C@H]3C[C@H]4[C@@H]5CC[C@H]6C[C@H](O)CC[C@]6(C)[C@H]5[C@@H](O)C[C@]4(C)[C@H]3[C@@]2(C)O)OC1(C)C [EPIHIPPURISTANOL] |  | 0.04 (≈ 0.0865 µM) | 0.05 (≈ 0.108 µM) | 0.5 (≈ 1.08 µM) |  |  |  |  |  |  | 
18 |  | [C-]#[N+][C@@]12CCC(=C)[C@H]3[C@H](CC(C)(C)NC=O)C[C@H](C)[C@@H](CC[C@@H]1C)[C@@H]32 | 2.9 (≈ 8.47 µM) | 5.3 (≈ 15.5 µM) | 3.5 (≈ 10.2 µM) | 4.2 (≈ 12.3 µM) | Active |  |  |  |  |  | 

Row | Structure (SMILES) | Activity [3] | IC50 [1] [µg/mL] | IC50 [2] [µg/mL] | IC50 [4] [µg/mL] | IC50 [5] [µg/mL] | Activity [6] | CC50 [7] [µM] | Activity [8] | CC50 [9] [µM] | CC50 [10] [µM] | Activity [11] | T/C [8] [%]
19 | C/C1=C/C(=O)O[C@@H]2C[C@@H](CC[C@H](C)/C=C\C=C\CC1)O[C@@](O)([C@@H]1CSC(=O)N1)C2 [LATRUNCULIN A] | Active | 0.1 (≈ 0.237 µM) | 0.06 (≈ 0.142 µM) | 0.06 (≈ 0.142 µM) | 4.1 (≈ 9.73 µM) |  |  |  |  |  | Non-toxic | 146
